Laboratory results taken from ChEMBL document CHEMBL2176998, “Regulation of the Escherichia coli AtoSC two component system by synthetic biologically active 5;7;8-trimethyl-1;4-benzoxazine analogues” (Bioorg Med Chem, 2011).
Activity calls are given as the source filed them. The calls are words filed in the database; no cut-off is given here.

Key:
[1] = Induction of purified His6-tagged cytosolic AtoS autophosphorylation preincubated at 1 mM for 15 mins before […] addition after 30 mins by autoradiography
Method in brief: (§1)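 Purified His6-tagged cytoAtoS (7 µM) was preincubated 15 min at room temperature with compound at 1 mM final in 50 mM Tris-HCl pH 7.6, 10 mM MgCl2, 100 mM KCl, 1 mM DTT, 10 mM NaF. Reactions were stopped with SDS loading buffer, resolved on 12% SDS–PAGE and autoradiographed.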

Escherichia coli [2] = assay: Repression of atoDAEB transcription in Escherichia coli K-12 BW25113 at 1 mM by beta-galactosidase reporter assay; type: functional, organism-based
Method in brief: (§2)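 BW25113 carrying pCPG5 (atoA-lacZ, atoDAEB promoter) grown at 37 °C in supplemented M9 minimal medium with 1 mM compound. Overnight cultures were diluted 1:15 and grown to OD600 0.4–0.7. Cells were washed twice in M9, then β-galactosidase activity was read. Plasmid pMLB1034 served as negative control.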

Escherichia coli [3] = assay: Repression of atoC transcription in Escherichia coli K-12 BW25113 at 1 mM by beta-galactosidase reporter assay; type: functional, organism-based
Method in brief: (§3)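 BW25113 carrying pCPG6 (atoC-lacZ) grown at 37 °C with vigorous shaking in supplemented M9 minimal medium with ampicillin 100 µg/mL. Overnight cultures were diluted 1:15 into medium containing compound at 1 mM, or at 0, 0.25, 0.5, 1.0, 2.5 and 5 mM. Cells were grown to OD600 0.4–0.7, then harvested, washed twice in M9, and assayed for β-galactosidase. The pMLB1034 vector strain served as negative control. Two independent experiments, two clones each.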

Escherichia coli [4] = assay: Induction of atoDAEB transcription in Escherichia coli K-12 BW25113 at 1 mM by beta-galactosidase reporter assay; type: functional, organism-based; method in brief: as §2
Escherichia coli [5] = assay: Induction of atoC transcription in Escherichia coli K-12 BW25113 at 1 mM by beta-galactosidase reporter assay; type: functional, organism-based; method in brief: as §3
Nucleic Acid [6] = assay: Activation of atoDAEB promoter activity in Escherichia coli K-12 BW25113 harboring plasmid containing atoA-lacz at 0.1 to 2.5 mM by beta-galactosidase reporter assay in presence of 2.5 mM acetoacetate; type: nucleic-acid assay
Method in brief: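 BW25113/pCPG5 (atoA-lacZ) grown in modified M9 mineral medium with no acetoacetate or with 2.5 or 10 mM acetoacetate. Compound was added at 0.1, 0.5, 1.0 or 2.5 mM after 1:15 dilution of overnight cultures. Cells were grown to OD600 0.4–0.7, washed twice in M9 and assayed for β-galactosidase.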

[7] = Stimulation of recombinant purified His6-tagged cytosolic AtoS oligomers assessed as reduction in dimeric form at 1 mM using glutaraldehyde by SDS-PAGE analysis
Method in brief: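 It was then cross-linked 30 min at 25 °C with 0.1% glutaraldehyde. The reaction was stopped with 2× SDS loading buffer and boiling, run on 8.5% SDS–PAGE and immunoblotted with anti-His (1:500).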

[8] = Induction of purified His6-tagged cytosolic AtoS kinase activity preincubated at 1 mM for 15 mins before […] addition after 30 mins by autoradiography; method in brief: as §1
Escherichia coli [9] = assay: Reduction in AtoS protein level in Escherichia coli K-12 BW25113 grown to OD600 0.5 to 0.6 at 2.5 mM by immunoblot method; type: functional, organism-based
Method in brief: (§4)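 BW25113 carrying pUC-Az (atoS, atoC) grown in supplemented M9 with compound at 1.0 or 2.5 mM, added at the start of growth. Cultures were harvested at OD600 0.5–0.6. Whole-cell extracts in SDS loading buffer (15 µL) were boiled and run on SDS–PAGE, then immunoblotted with affinity-purified rabbit polyclonal anti-AtoC or anti-AtoS. BW28878, lacking AtoS/AtoC, was the negative control.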

Escherichia coli [10] = assay: Increase in AtoC protein level in Escherichia coli K-12 BW25113 grown to OD600 0.5 to 0.6 at 1 to 2.5 mM by immunoblot method; type: functional, organism-based; method in brief: as §4
Nucleic Acid [11] = assay: Effect on atoDAEB promoter activity in Escherichia coli K-12 BW25113 at 1 to 2.5 mM by beta-galactosidase reporter assay; type: nucleic-acid assay
Method in brief: (§5)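 BW25113 carrying pCPG4 (atoS-lacZ) or pCPG5 (atoA-lacZ), in supplemented M9 at 37 °C. Overnight cultures were diluted 1:15 into medium with compound at 1.0 or 2.5 mM and grown to OD600 0.4–0.7. Cells were harvested, washed twice in M9 and assayed for β-galactosidase. The pMLB1034 strain served as negative control.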

Escherichia coli [12] = assay: Induction of atoC transcription in Escherichia coli K-12 BW25113 by beta-galactosidase reporter assay; type: functional, organism-based; method in brief: as §3
Escherichia coli [13] = assay: Increase in DnaK protein level in Escherichia coli K-12 BW25113 by Western blot method; type: functional, organism-based
Escherichia coli [14] = assay: Reduction in AtoS protein level in Escherichia coli K-12 BW25113 at 1 to 5 mM by immunoblot method; type: functional, organism-based
Method in brief: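 BW25113/pUC-Az grown in supplemented M9 with various compound concentrations. Half of each dose was added at OD600 0.2 and half at 0.4, and growth continued to OD600 0.9. Total extracts (15 µL) were run on 10% SDS–PAGE and immunostained with anti-AtoC (1:500) or anti-AtoS (1:1000). BW28878 was the negative control.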

Escherichia coli [15] = assay: Effect on AtoS protein level in Escherichia coli K-12 BW25113 grown to OD600 0.5 to 0.6 at 1 mM by immunoblot method; type: functional, organism-based; method in brief: as §4
Escherichia coli [16] = assay: Effect on HSP60 protein level in Escherichia coli K-12 BW25113 harboring plasmid containing atoC-lacZ at 0.25 to 5 mM by Western blot method; type: functional, organism-based
Nucleic Acid [17] = assay: Activation of atoC promoter in Escherichia coli K-12 BW25113 by beta-galactosidase reporter assay; type: nucleic-acid assay; method in brief: as §3
Nucleic Acid [18] = assay: Effect on atoS promoter activity in Escherichia coli K-12 BW25113 at 1 to 2.5 mM by beta-galactosidase reporter assay; type: nucleic-acid assay; method in brief: as §5
Escherichia coli [19] = assay: Reduction in AtoC protein level in Escherichia coli K-12 BW25113 harboring pUC-Az plasmid at 5 mM by immunoblot method
Nucleic Acid [20] = assay: Activation of atoDAEB promoter activity in Escherichia coli K-12 BW25113 harboring plasmid containing atoA-lacz by beta-galactosidase reporter assay in presence of 2.5 mM acetoacetate

SMILES	Activity [1]	Activity (Escherichia coli [2])	Activity (Escherichia coli [4])	Activity (Escherichia coli [5])	also measured
Cc1c(C)c2c(c(C)c1Cl)NCC(c1ccccc1)O2 (stereo unspecified)	inactive		Active	Active	
COc1ccc(-c2c(C)c(C)c3c(c2C)NCCO3)cc1			inactive	Active	
COc1ccc(C2CNc3c(C)cc(C)c(C)c3O2)cc1 (stereo unspecified)	inactive		Active	Active	
COc1ccc(C2COc3c(C)c(C)cc(C)c3N2)cc1 (stereo unspecified)	inactive		Active		Activity (Escherichia coli [3]): Active

Further lines, with some results ahead:

Activity [1]	SMILES	Activity (Escherichia coli [2])	Activity (Escherichia coli [4])	Activity (Escherichia coli [5])	also measured
inactive	Cc1c(C)c2c(c(C)c1Cl)NCCO2	Active			Activity (Escherichia coli [3]): Active
inactive	Cc1c(C)c2c(c(C)c1Br)NCCO2	Active	inactive	inactive	
Active	Cc1cc(C)c2c(c1C)OCCN2	Active		Active	Activity (Nucleic Acid [6]): Active; Activity [7]: Active; Activity [8]: Active; Activity (Escherichia coli [9]): Active; Activity (Escherichia coli [10]): Active; Activity (Nucleic Acid [11]): inactive; Activity (Escherichia coli [12]): Dose-dependent effect; Activity (Escherichia coli [13]): Dose-dependent effect; Activity (Escherichia coli [14]): Active; Activity (Escherichia coli [15]): inactive; Activity (Escherichia coli [16]): inactive; Activity (Nucleic Acid [17]): Dose-dependent effect; Activity (Nucleic Acid [18]): inactive; Activity (Escherichia coli [19]): Active; Activity (Nucleic Acid [20]): Active
